Assay results taken from ChEMBL document CHEMBL2040816, “Design, synthesis, and structure-activity relationship studies of novel millepachine derivatives as potent antiproliferative agents” (Eur J Med Chem, 2012).
Calls of active or inactive are those of the source. The rule behind the calls is not given here.

Legend:
HepG2 [1] = experiment: Antiproliferative activity against human HepG2 cells after 24 hrs by MTT assay; format: functional, cell-based; conditions: HepG2, 24 h
How it was run: (§1)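 MTT assay. 1 × 10⁴ cells per well were plated and incubated 24 h before dye was added (20 µL of 5 mg/mL MTT in PBS per well), then incubated until a purple precipitate formed. Precipitate dissolved in 150 µL DMSO after medium removal, then absorbance read.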

K562 = experiment: Antiproliferative activity against human K562 cells after 24 hrs by MTT assay; format: functional, cell-based; conditions: K562, 24 h; how it was run: as §1
SK-OV-3 = experiment: Antiproliferative activity against human SKOV3 cells after 24 hrs by MTT assay; format: functional, cell-based; conditions: SK-OV-3, 24 h; how it was run: as §1
HCT-116 = experiment: Antiproliferative activity against human HCT116 cells after 24 hrs by MTT assay; format: functional, cell-based; conditions: HCT-116, 24 h; how it was run: as §1
HT-29 = experiment: Antiproliferative activity against human HT-29 cells after 24 hrs by MTT assay; format: functional, cell-based; conditions: HT-29, 24 h; how it was run: as §1
SW-620 = experiment: Antiproliferative activity against human SW620 cells after 24 hrs by MTT assay; format: functional, cell-based; conditions: SW-620, 24 h; how it was run: as §1
HepG2 [2] = experiment: Inhibition of alpha-tubulin in human HepG2 cells assessed as decrease in microtubule formation at 1 uM after 24 hrs by DAPI staining-based immunofluorescence analysis; format: cell-based
HepG2 [3] = experiment: Inhibition of alpha-tubulin in human HepG2 cells assessed as decrease in spindle formation at 1 uM after 24 hrs by DAPI staining-based immunofluorescence analysis; format: cell-based
HepG2 [4] = experiment: Cell cycle arrest in human HepG2 cells assessed as accumulation at G1 phase at 1.25 uM after 8 hrs by propidium iodide staining-based flow cytometric analysis (reference value: 49.86%); format: functional
HepG2 [5] = experiment: Cell cycle arrest in human HepG2 cells assessed as accumulation at S phase at 1.25 uM after 8 hrs by propidium iodide staining-based flow cytometric analysis (reference value: 32.43%); format: functional
HepG2 [6] = experiment: Cell cycle arrest in human HepG2 cells assessed as accumulation at G2/M phase at 1.25 uM after 8 hrs by propidium iodide staining-based flow cytometric analysis (reference value: 17.72%); format: functional
HepG2 [7] = experiment: Cell cycle arrest in human HepG2 cells assessed as accumulation at G1 phase at 2.5 uM after 8 hrs by propidium iodide staining-based flow cytometric analysis (reference value: 49.86%); format: functional
HepG2 [8] = experiment: Cell cycle arrest in human HepG2 cells assessed as accumulation at S phase at 2.5 uM after 8 hrs by propidium iodide staining-based flow cytometric analysis (reference value: 32.43%); format: functional
HepG2 [9] = experiment: Cell cycle arrest in human HepG2 cells assessed as accumulation at G2/M phase at 2.5 uM after 8 hrs by propidium iodide staining-based flow cytometric analysis (reference value: 17.72%); format: functional
HepG2 [10] = experiment: Cell cycle arrest in human HepG2 cells assessed as accumulation at G1 phase at 5 uM after 8 hrs by propidium iodide staining-based flow cytometric analysis (reference value: 49.86%); format: functional
A549 = experiment: Antitumor activity against human A549 cells xenografted in BALB/c mouse assessed as tumor growth inhibition at 20 mg/kg, iv administered at intervals of 2 days for 18 days relative to control; format: functional; conditions: read-out: GI
How it was run: (§2)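 Nude mice received 1 × 10⁷ A549 cells in 0.1 mL DMEM subcutaneously in the right gluteal region. At 100 mm³ tumour volume, 24 mice were randomised into four groups (n = 6). Test groups got 20 mg/kg in 0.2 mL physiological saline by tail vein every 2 days for 18 days. Vehicle control got saline; cisplatin 5 mg/kg weekly served as positive control. Tumour growth and body weight tracked; two-sided Student's t test.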

Mus musculus = experiment: Toxicity in BALB/c mouse bearing human A549 cells assessed as decrease in body weight at 20 mg/kg, iv administered at intervals of 2 days for 18 days; format: organism-based; design: dose 20 mg/kg, route intravenous; conditions: in vivo; how it was run: as §2
HepG2 [11] = experiment: Cell cycle arrest in human HepG2 cells assessed as accumulation at 5 uM after 8 hrs by propidium iodide staining-based flow cytometric analysis (reference value: 17.72%)
HepG2 [12] = experiment: Cell cycle arrest in human HepG2 cells assessed as accumulation at G2/M phase at 5 uM after 8 hrs by propidium iodide staining-based flow cytometric analysis (reference value: […])

## COc1ccc(/C=C/C(=O)c2ccc(OC)c3c2OC(C)(C)C=C3)cc1 [MILLEPACHINE]
HepG2 [1]
  IC50: 1.51 µM
K562
  IC50: 4.56 µM
SK-OV-3
  IC50: 2.36 µM
HCT-116
  IC50: 4.66 µM
HT-29
  IC50: 3.29 µM
SW-620
  IC50: 0.76 µM
HepG2 [2]
  inhibition: Active
HepG2 [3]
  inhibition: Active
HepG2 [4]
  Activity: 10.34%
HepG2 [5]
  Activity: 20.35%
HepG2 [6]
  Activity: 69.31%
HepG2 [7]
  Activity: 2.64%
HepG2 [8]
  Activity: 17.71%
HepG2 [9]
  Activity: 79.65%
HepG2 [10]
  Activity: 0.66%
A549
  inhibition in vivo at 20 mg/kg: 69.4%
Mus musculus
  Activity: Non-toxic
HepG2 [11]
  Activity: 91.65%
HepG2 [12]
  Activity: 7.68%

## CCN(CC)c1ccc(/C=C/C(=O)c2ccc(OC)c3c2OC(C)(C)C=C3)cc1
HepG2 [1]
  IC50: 0.59 µM
K562
  IC50: 0.79 µM
SK-OV-3
  IC50: 0.61 µM
HCT-116
  IC50: 0.62 µM
HT-29
  IC50: 0.55 µM
SW-620
  IC50: 0.67 µM
HepG2 [2]
  inhibition: Active
HepG2 [3]
  inhibition: Active
HepG2 [4]
  Activity: 40.67%
HepG2 [5]
  Activity: 16.77%
HepG2 [6]
  Activity: 42.55%
HepG2 [7]
  Activity: 4.49%
HepG2 [8]
  Activity: 17.17%
HepG2 [9]
  Activity: 78.35%
HepG2 [10]
  Activity: 0%
A549
  inhibition in vivo at 20 mg/kg: 84.1%
Mus musculus
  Activity: Non-toxic
HepG2 [11]
  Activity: 9.99%
HepG2 [12]
  Activity: 90.01%
